Columns and labels:
Conditions in all cases: in vivo
[1] = system: Thymus; assay: Biodistribution in male Sprague-Dawley rat thymus at 5 mg/kg, po administered as single dose measured after 0.5 hrs; assay type: ADME, organism-based; design: dose 5 mg/kg, dosed compound name [14C]-apixaban, route oral
Procedure, shortened: (§1)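 [14C]apixaban (1.0 mg/mL, 20 μCi/mL) in 0.5% Tween 80 in Labrafil, given by oral gavage at 100 μCi/kg to male rats (225-252 g) fasted overnight through 4 h post-dose. One rat per time point. Carcasses frozen in hexane/dry ice and cut into 40 µm sagittal sections. QWBA read on phosphor plates against [14C]glucose standards, reported as µg eq/g. LLOQ 0.037 µg eq/g.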

[2] = system: Adrenal gland; assay: Biodistribution in male Sprague-Dawley rat adrenal gland at 5 mg/kg, po administered as single dose measured after 0.5 hrs; assay type: ADME, organism-based; design: dose 5 mg/kg, dosed compound name [14C]-apixaban, route oral
Procedure, shortened: (§2)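 [¹⁴C]Apixaban given by oral gavage at 5 mg/kg (100 μCi/kg) in 0.5% Tween 80 in Labrafil (1.0 mg/mL dosing solution) to rats fasted overnight through 4 h post-dose. One rat per time point; carcass frozen in hexane/dry ice. Quantitative whole-body autoradiography used 40 µm sagittal sections and a phosphor imaging plate calibrated with [¹⁴C]glucose standards (0.001–6.5 μCi/g). Read-out in µg eq apixaban/g; LLOQ 0.037 μg eq/g.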

[3] = system: Rattus norvegicus; assay: Biodistribution in male Sprague-Dawley rat salivary gland at 5 mg/kg, po administered as single dose measured after 72 hrs; assay type: ADME, organism-based; design: dose 5 mg/kg, dosed compound name [14C]-apixaban, route oral
Procedure, shortened: (§3)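 Fasted male SD rats (225-252 g) each received one oral gavage dose of [14C]apixaban, 5 mg/kg (100 μCi/kg), in 0.5% Tween 80/Labrafil vehicle. One rat was killed per time point, from 0.5 to 168 h. Frozen carcasses were cut into 40 µm sagittal whole-body sections and read by QWBA phosphor imaging against [14C]glucose calibrants. Results are in µg apixaban eq/g; BLQ <0.037 µg eq/g.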

[4] = system: Heart; assay: Biodistribution in male Sprague-Dawley rat heart at 5 mg/kg, po administered as single dose measured after 8 hrs; assay type: ADME, organism-based; design: dose 5 mg/kg, dosed compound name [14C]-apixaban, route oral; procedure, shortened: as §1
[5] = system: Harderian gland; assay: Biodistribution in male Sprague-Dawley rat harderian gland at 5 mg/kg, po administered as single dose measured after 24 hrs; assay type: ADME, organism-based; design: dose 5 mg/kg, dosed compound name [14C]-apixaban, route oral; procedure, shortened: as §3
[6] = system: Pancreas; assay: Biodistribution in female Sprague-Dawley rat pancreas at 5 mg/kg, po administered as single dose measured after 24 hrs; assay type: ADME, organism-based; design: dose 5 mg/kg, dosed compound name [14C]-apixaban, route oral
Procedure, shortened: (§4)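 Quantitative whole-body autoradiography was run after a single 5 mg/kg (100 μCi/kg) oral gavage to fasted female or pregnant SD rats, one rat per time point. Carcasses were frozen in hexane/dry ice, and 40 µm sagittal sections were dried at −20°C for at least 48 h. Sections were exposed to a phosphor plate alongside [14C]glucose standards (0.001–6.5 µCi/g). Results are µg eq/g, with LLOQ 0.037 µg eq/g.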

[7] = system: Blood; assay: Biodistribution in female Sprague-Dawley rat blood at 5 mg/kg, po administered as single dose measured after 24 hrs; assay type: ADME, organism-based; design: dose 5 mg/kg, dosed compound name [14C]-apixaban, route oral; procedure, shortened: as §4
[8] = system: Rattus norvegicus; assay: Biodistribution in female Sprague-Dawley rat pituitary gland at 5 mg/kg, po administered as single dose measured after 0.5 hrs; assay type: ADME, organism-based; design: dose 5 mg/kg, dosed compound name [14C]-apixaban, route oral
Procedure, shortened: (§5)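 [14C]apixaban (20 μCi/mL in dosing solution) in 0.5% Tween 80 in Labrafil given by oral gavage to fasted female rats, 206-213 g, at 100 μCi/kg. One rat per time point was euthanized and snap-frozen. Sagittal 40 µm whole-body sections were read by QWBA phosphor imaging against [14C]glucose standards. Results are in µg eq apixaban/g, with LLOQ 0.037 μg eq/g.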

[9] = system: Muscle tissue; assay: Biodistribution in female Sprague-Dawley rat muscle at 5 mg/kg, po administered as single dose measured after 0.5 hrs; assay type: ADME, organism-based; design: dose 5 mg/kg, dosed compound name [14C]-apixaban, route oral; procedure, shortened: as §2
[10] = system: Lung; assay: Biodistribution in male Sprague-Dawley rat lung at 5 mg/kg, po administered as single dose measured after 24 hrs; assay type: ADME, organism-based; design: dose 5 mg/kg, dosed compound name [14C]-apixaban, route oral; procedure, shortened: as §1
[11] = system: Thymus; assay: Biodistribution in male Sprague-Dawley rat thymus at 5 mg/kg, po administered as single dose measured after 24 hrs; assay type: ADME, organism-based; design: dose 5 mg/kg, dosed compound name [14C]-apixaban, route oral; procedure, shortened: as §3
[12] = system: Rattus norvegicus; assay: Biodistribution in male Sprague-Dawley rat bone marrow at 5 mg/kg, po administered as single dose measured after 72 hrs; assay type: ADME, organism-based; design: dose 5 mg/kg, dosed compound name [14C]-apixaban, route oral; procedure, shortened: as §3
[13] = system: Rattus norvegicus; assay: Biodistribution in male Sprague-Dawley rat salivary gland at 5 mg/kg, po administered as single dose measured after 1 hr; assay type: ADME, organism-based; design: dose 5 mg/kg, dosed compound name [14C]-apixaban, route oral
[14] = system: Rattus norvegicus; assay: Biodistribution in male Sprague-Dawley rat bone marrow at 5 mg/kg, po administered as single dose measured after 8 hrs; assay type: ADME, organism-based; design: dose 5 mg/kg, dosed compound name [14C]-apixaban, route oral
Procedure, shortened: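 Fasted male rats, 225-252 g, received [14C]apixaban by single oral gavage at 100 μCi/kg in 0.5% Tween 80/Labrafil. One rat was killed per time point and the carcass frozen. Tissue radioactivity was quantified by QWBA (40 µm sagittal sections, phosphor plate, [14C]glucose calibration) as µg eq apixaban/g, with LLOQ 0.037 μg eq/g.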

[15] = system: Rattus norvegicus; assay: Biodistribution in pregnant Sprague-Dawley rat pituitary gland at 5 mg/kg, po administered as single dose measured after 24 hrs; assay type: ADME, organism-based; design: dose 5 mg/kg, dosed compound name [14C]-apixaban, route oral
Procedure, shortened: (§6)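 Pregnant SD rats (270-319 g) were fasted overnight and given one oral gavage of 5 mg/kg (100 μCi/kg) in 0.5% Tween 80 in Labrafil. One rat was euthanized per time point (0.5, 1, 4, 8, 24, 48 h) and the carcass frozen. 40 µm sagittal sections were phosphor-imaged against [14C]glucose standards and results reported as µg eq/g; LLOQ 0.037 µg eq/g.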

[16] = system: Thymus; assay: Biodistribution in pregnant Sprague-Dawley rat thymus at 5 mg/kg, po administered as single dose measured after 24 hrs; assay type: ADME, organism-based; design: dose 5 mg/kg, dosed compound name [14C]-apixaban, route oral; procedure, shortened: as §6
[17] = system: Rattus norvegicus; assay: Biodistribution in pregnant Sprague-Dawley rat placenta at 5 mg/kg, po administered as single dose measured after 24 hrs; assay type: ADME, organism-based; design: dose 5 mg/kg, dosed compound name [14C]-apixaban, route oral
[18] = system: Rattus norvegicus; assay: Biodistribution in fetal brain of pregnant Sprague-Dawley rat at 5 mg/kg, po administered as single dose measured after 24 hrs; assay type: ADME, organism-based; design: dose 5 mg/kg, dosed compound name [14C]-apixaban, route oral; procedure, shortened: as §4
[19] = system: Harderian gland; assay: Biodistribution in pregnant Sprague-Dawley rat harderian gland at 5 mg/kg, po administered as single dose measured after 48 hrs; assay type: ADME, organism-based; design: dose 5 mg/kg, dosed compound name [14C]-apixaban, route oral
Procedure, shortened: (§7)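 Fasted pregnant SD rats (n=6, 270-319 g) each received one oral gavage dose of [14C]apixaban, 5 mg/kg (100 μCi/kg), in 0.5% Tween 80/Labrafil. One rat was killed at each of 0.5, 1, 4, 8, 24 and 48 h. Carcasses were frozen in hexane/dry ice, cut into 40 µm sagittal sections, exposed to phosphor plates and quantified against [14C]glucose standards as µg eq/g. LLOQ was 0.037 µg eq/g.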

[20] = system: Liver; assay: Biodistribution in female Sprague-Dawley rat liver at 5 mg/kg, po administered as single dose measured after 4 hrs; assay type: ADME, organism-based; design: dose 5 mg/kg, dosed compound name [14C]-apixaban, route oral; procedure, shortened: as §4
[21] = system: Rattus norvegicus; assay: Biodistribution in female Sprague-Dawley rat bone marrow at 5 mg/kg, po administered as single dose measured after 4 hrs; assay type: ADME, organism-based; design: dose 5 mg/kg, dosed compound name [14C]-apixaban, route oral; procedure, shortened: as §5
[22] = system: Rattus norvegicus; assay: Biodistribution in pregnant Sprague-Dawley rat brown fat at 5 mg/kg, po administered as single dose measured after 4 hrs; assay type: ADME, organism-based, Brown adipose tissue; design: dose 5 mg/kg, dosed compound name [14C]-apixaban, route oral
[23] = system: Rattus norvegicus; assay: Biodistribution in pregnant Sprague-Dawley rat bone marrow at 5 mg/kg, po administered as single dose measured after 24 hrs; assay type: ADME, organism-based; design: dose 5 mg/kg, dosed compound name [14C]-apixaban, route oral; procedure, shortened: as §7
[24] = system: Harderian gland; assay: Biodistribution in pregnant Sprague-Dawley rat harderian gland at 5 mg/kg, po administered as single dose measured after 1 hr; assay type: ADME, organism-based; design: dose 5 mg/kg, dosed compound name [14C]-apixaban, route oral
[25] = system: Rattus norvegicus; assay: Biodistribution in pregnant Sprague-Dawley rat amnion at 5 mg/kg, po administered as single dose measured after 1 hr; assay type: ADME, organism-based; design: dose 5 mg/kg, dosed compound name [14C]-apixaban, route oral
[26] = Drug excretion in Sprague-Dawley rat feces at 30 mg/kg, po administered as single dose after 0 to 168 hrs

- Radiolabel recovery [1]: 0.16 ugequiv/g
- Radiolabel recovery [2]: 0.59 ugequiv/g
- Radiolabel recovery [3]: Not detected assumed BLQ
- Radiolabel recovery [4]: 0.08 ugequiv/g
- Radiolabel recovery [5]: Not detected assumed BLQ
- Radiolabel recovery [6]: Not detected assumed BLQ
- Radiolabel recovery [7]: Not detected assumed BLQ
- Radiolabel recovery [8]: 0.43 ugequiv/g
- Radiolabel recovery [9]: 0.23 ugequiv/g
- Radiolabel recovery [10]: < 0.037 ugequiv/g
- Radiolabel recovery [11]: Not detected assumed BLQ
- Radiolabel recovery [13]: 0.72 ugequiv/g
- Radiolabel recovery [14]: 0.07 ugequiv/g
- Radiolabel recovery [16]: Not detected assumed BLQ
- Radiolabel recovery [17]: < 0.037 ugequiv/g
- Radiolabel recovery [18]: Not detected assumed BLQ
- Radiolabel recovery [19]: Not detected assumed BLQ
- Radiolabel recovery [20]: 3.98 ugequiv/g
- Radiolabel recovery [21]: 0.26 ugequiv/g
- Radiolabel recovery [22]: 0.87 ugequiv/g
- Radiolabel recovery [23]: Not detected assumed BLQ
- Radiolabel recovery [24]: 1.09 ugequiv/g
- Radiolabel recovery [25]: 2.12 ugequiv/g
- Radiolabel recovery [26]: 74%
SMILES: COc1ccc(-n2nc(C(N)=O)c3c2C(=O)N(c2ccc(N4CCCC[14C]4=O)cc2)CC3)cc1
- Radiolabel recovery [12]: Not sampled as not visualised in autoradiograph
- Radiolabel recovery [15]: Not sampled as not visualised in autoradiograph

— ChEMBL document CHEMBL3525963, “Tissue distribution and elimination of [14C]apixaban in rats” (Drug Metab Dispos, 2011)
